This assay addresses Human immunodeficiency virus type 1 protease (Human immunodeficiency virus 1, UniProt Q72874). Kind of assay: HIV-1 protease inhibition. In outline:
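Affinity-purified HIV-1 protease (1.5 nM final) with 40 µM peptide substrate His-Lys-Ala-Arg-Val-Leu-(p-NO2-Phe)-Glu-Ala-Nle-Ser-NH2 and 1.0% DMSO. Buffer: 80 mM MES, 160 mM NaCl, 1.0 mM DTT, 1.0 mM EDTA, 0.1% PEG 8000, pH 6.2. Incubated 60 min at 37 °C, then quenched with TFA (2% final). Products separated by reverse-phase HPLC and read at 220 nm. Percent control derived from % conversion with vs without inhibitor; IC50 then determined.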

The results in this text go back to BindingDB's records for doi:10.1021/jm0003844 (Pfizer, 2001).

Molecules are shown by their SMILES. pIC50: −log10 of the molar value.

By pIC50 is commonly meant the IC50 on a negative log10 scale, so that one unit is a factor of ten. As to `Cc1cc(SC2C(=O)CC(CCc3ccsc3CO)(C(C)C)OC2=O)c(C(C)(C)C)cc1CO` (centres undefined) [3-(2-tert-Butyl-4-hydroxymethyl-5-methyl-phenylsulfanyl)-4-hydroxy-6-[2-(2-hydroxymethyl-thiophen-3-yl)-ethyl]-6-isopropyl-5,6-dihydro-pyran-2-one], the pIC50 is 7.85.

`Cc1cc(SC2C(=O)CC(CCc3cscn3)(C(C)C)OC2=O)c(C(C)(C)C)cc1CO` (centres undefined) [3-(2-tert-Butyl-4-hydroxymethyl-5-methyl-phenylsulfanyl)-4-hydroxy-6-isopropyl-6-(2-thiazol-4-yl-ethyl)-5,6-dihydro-pyran-2-one] had a pIC50 of 8.89.

Compound `Cc1cc(SC2C(=O)CC(CCc3nc(C(C)C)cs3)(C(C)C)OC2=O)c(C(C)(C)C)cc1CO` (centres undefined) [3-(2-tert-Butyl-4-hydroxymethyl-5-methyl-phenylsulfanyl)-4-hydroxy-6-isopropyl-6-[2-(4-isopropyl-thiazol-2-yl)-ethyl]-5,6-dihydro-pyran-2-one] showed a pIC50 of 7.85.

On to `Cc1cc(SC2C(=O)CC(CCc3ncsc3C)(C(C)C)OC2=O)c(C(C)(C)C)cc1CO` (centres undefined) [3-(2-tert-Butyl-4-hydroxymethyl-5-methyl-phenylsulfanyl)-4-hydroxy-6-isopropyl-6-[2-(5-methyl-thiazol-4-yl)-ethyl]-5,6-dihydro-pyran-2-one], for which the pIC50 is 8.89.
